In ChEMBL document CHEMBL2040727, “Substituted thiazoles VI. Synthesis and antitumor activity of new 2-acetamido- and 2 or 3-propanamido-thiazole analogs” (2012):

How the values were obtained:
Format in all cases: functional
K562 = assay: Growth inhibition of human K562 cells at 10 uM after 48 hrs by coulter counter analysis; conditions: K562, 48 h, read-out: GI
Summary of the method: (§1)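 Single-dose NCI 60-line panel screen of test compounds. Cells grown in RPMI 1640 with 10% FBS. Compounds dissolved in DMSO, then diluted in phosphate buffer saline (final DMSO below 1%). Wells run in duplicate at 6 × 10⁴ cells/ml. Controls held PBS and DMSO at matching dilutions. Incubation 48 h at 37 °C under humidified 5% CO2. Cells diluted tenfold in saline and counted by Coulter counter. Percent growth inhibition taken from mean-graph of treated-cell growth.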

RPMI-8226 = assay: Growth inhibition of human RPMI8226 cells at 10 uM after 48 hrs by coulter counter analysis; conditions: RPMI-8226, 48 h, read-out: GI; summary of the method: as §1
SR = assay: Growth inhibition of human SR cells at 10 uM after 48 hrs by coulter counter analysis; conditions: read-out: GI
Summary of the method: (§2)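 Single-dose screen in the NCI 60 cell line panel. Cells grown in RPMI 1640 with 10% FBS. Compounds dissolved in DMSO and diluted in phosphate buffered saline, final DMSO under 1%. Duplicate wells seeded from culture at 6 × 10⁴ cells/ml. Incubated 48 h at 37 °C, humidified, 5% CO2. Cells diluted tenfold in saline and Coulter-counted. Percent growth inhibition computed against PBS/DMSO controls.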

A549 = assay: Growth inhibition of human A549/ATCC cells at 10 uM after 48 hrs by coulter counter analysis; conditions: A549, 48 h, read-out: GI; summary of the method: as §1
EKVX = assay: Growth inhibition of human EKVX cells at 10 uM after 48 hrs by coulter counter analysis; conditions: read-out: GI; summary of the method: as §1
HOP-62 = assay: Growth inhibition of human HOP62 cells at 10 uM after 48 hrs by coulter counter analysis; conditions: HOP-62, 48 h, read-out: GI; summary of the method: as §1
HOP-92 = assay: Growth inhibition of human HOP92 cells at 10 uM after 48 hrs by coulter counter analysis; conditions: HOP-92, 48 h, read-out: GI; summary of the method: as §1
NCI-H226 = assay: Growth inhibition of human NCI-H226 cells at 10 uM after 48 hrs by coulter counter analysis; conditions: NCI-H226, 48 h, read-out: GI; summary of the method: as §1
NCI-H23 = assay: Growth inhibition of human NCI-H23 cells at 10 uM after 48 hrs by coulter counter analysis; conditions: NCI-H23, 48 h, read-out: GI; summary of the method: as §1
NCI-H322M = assay: Growth inhibition of human NCI-H322M cells at 10 uM after 48 hrs by coulter counter analysis; conditions: read-out: GI; summary of the method: as §1
NCI-H460 = assay: Growth inhibition of human NCI-H460 cells at 10 uM after 48 hrs by coulter counter analysis; conditions: NCI-H460, 48 h, read-out: GI; summary of the method: as §1
HCT-116 = assay: Growth inhibition of human HCT116 cells at 10 uM after 48 hrs by coulter counter analysis; conditions: HCT-116, 48 h, read-out: GI; summary of the method: as §1
HT-29 = assay: Growth inhibition of human HT-29 cells at 10 uM after 48 hrs by coulter counter analysis; conditions: HT-29, 48 h, read-out: GI; summary of the method: as §1
KM12 = assay: Growth inhibition of human KM12 cells at 10 uM after 48 hrs by coulter counter analysis; conditions: KM12, 48 h, read-out: GI; summary of the method: as §1
SW-620 = assay: Growth inhibition of human SW620 cells at 10 uM after 48 hrs by coulter counter analysis; conditions: SW-620, 48 h, read-out: GI; summary of the method: as §2
SF-295 = assay: Growth inhibition of human SF295 cells at 10 uM after 48 hrs by coulter counter analysis; conditions: SF-295, 48 h, read-out: GI; summary of the method: as §1
SNB-75 = assay: Growth inhibition of human SNB75 cells at 10 uM after 48 hrs by coulter counter analysis; conditions: SNB-75, 48 h, read-out: GI; summary of the method: as §2
U-251 = assay: Growth inhibition of human U251 cells at 10 uM after 48 hrs by coulter counter analysis; conditions: U-251, 48 h, read-out: GI; summary of the method: as §2
SK-MEL-28 = assay: Growth inhibition of human SK-MEL-28 cells at 10 uM after 48 hrs by coulter counter analysis; conditions: SK-MEL-28, 48 h, read-out: GI; summary of the method: as §1
SK-MEL-5 = assay: Growth inhibition of human SK-MEL-5 cells at 10 uM after 48 hrs by coulter counter analysis; conditions: SK-MEL-5, 48 h, read-out: GI; summary of the method: as §1
OVCAR-3 = assay: Growth inhibition of human OVCAR3 cells at 10 uM after 48 hrs by coulter counter analysis; conditions: OVCAR-3, 48 h, read-out: GI; summary of the method: as §1
OVCAR-5 = assay: Growth inhibition of human OVCAR5 cells at 10 uM after 48 hrs by coulter counter analysis; conditions: OVCAR-5, 48 h, read-out: GI; summary of the method: as §1
OVCAR-8 = assay: Growth inhibition of human OVCAR8 cells at 10 uM after 48 hrs by coulter counter analysis; conditions: OVCAR-8, 48 h, read-out: GI; summary of the method: as §1
[1] = Growth inhibition of human NCI-ADR-RES cells at 10 uM after 48 hrs by coulter counter analysis; conditions: read-out: GI; summary of the method: as §1
786-0 = assay: Growth inhibition of human 786-0 cells at 10 uM after 48 hrs by coulter counter analysis; conditions: 786-0, 48 h, read-out: GI; summary of the method: as §1
ACHN = assay: Growth inhibition of human ACHN cells at 10 uM after 48 hrs by coulter counter analysis; conditions: read-out: GI; summary of the method: as §1
CAKI-1 = assay: Growth inhibition of human Caki1 cells at 10 uM after 48 hrs by coulter counter analysis; conditions: CAKI-1, 48 h, read-out: GI; summary of the method: as §1
SN12C = assay: Growth inhibition of human SN12C cells at 10 uM after 48 hrs by coulter counter analysis; conditions: read-out: GI; summary of the method: as §1
UO-31 = assay: Growth inhibition of human UO31 cells at 10 uM after 48 hrs by coulter counter analysis; conditions: UO-31, 48 h, read-out: GI; summary of the method: as §2
PC-3 = assay: Growth inhibition of human PC3 cells at 10 uM after 48 hrs by coulter counter analysis; conditions: PC-3, 48 h, read-out: GI; summary of the method: as §1
DU-145 = assay: Growth inhibition of human DU145 cells at 10 uM after 48 hrs by coulter counter analysis; conditions: DU-145, 48 h, read-out: GI; summary of the method: as §1
MDA-MB-231 = assay: Growth inhibition of human MDA-MB-231 cells at 10 uM after 48 hrs by coulter counter analysis; conditions: MDA-MB-231, 48 h, read-out: GI; summary of the method: as §1
BT-549 = assay: Growth inhibition of human BT549 cells at 10 uM after 48 hrs by coulter counter analysis; conditions: BT-549, 48 h, read-out: GI; summary of the method: as §1
T47D = assay: Growth inhibition of human T47D cells at 10 uM after 48 hrs by coulter counter analysis; conditions: read-out: GI; summary of the method: as §2
MDA-MB-468 = assay: Growth inhibition of human MDA-MB-468 cells at 10 uM after 48 hrs by coulter counter analysis; conditions: MDA-MB-468, 48 h, read-out: GI; summary of the method: as §1
CCRF-CEM = assay: Growth inhibition of human CCRF-CEM cells at 10 uM after 48 hrs by coulter counter analysis; conditions: read-out: GI; summary of the method: as §1

Row | SMILES | inhibition of growth at 10 µM (K562) | inhibition of growth at 10 µM (RPMI-8226) | inhibition of growth at 10 µM (SR) | inhibition of growth at 10 µM (A549) | inhibition of growth at 10 µM (EKVX) | inhibition of growth at 10 µM (HOP-62) | inhibition of growth at 10 µM (HOP-92) | inhibition of growth at 10 µM (NCI-H226) | inhibition of growth at 10 µM (NCI-H23) | inhibition of growth at 10 µM (NCI-H322M) | inhibition of growth at 10 µM (NCI-H460) | inhibition of growth at 10 µM (HCT-116) | inhibition of growth at 10 µM (HT-29) | inhibition of growth at 10 µM (KM12) | inhibition of growth at 10 µM (SW-620) | inhibition of growth at 10 µM (SF-295) | inhibition of growth at 10 µM (SNB-75) | inhibition of growth at 10 µM (U-251) | inhibition of growth at 10 µM (SK-MEL-28) | inhibition of growth at 10 µM (SK-MEL-5) | further results
1 | CN1CCN(CCC(=O)Nc2nc(-c3ccccc3)cs2)CC1 | < 10% | 11.7% | < 10% | < 10% | < 10% | 14.5% | 24.5% | 17.4% | < 10% | < 10% | < 10% | < 10% | < 10% | < 10% | < 10% | < 10% | 30.5% | < 10% | < 10% | < 10% | inhibition of growth at 10 µM (OVCAR-3): < 10%; inhibition of growth at 10 µM (OVCAR-5): < 10%; inhibition of growth at 10 µM (OVCAR-8): < 10%; inhibition of growth at 10 µM [1]: 13%; inhibition of growth at 10 µM (786-0): < 10%; inhibition of growth at 10 µM (ACHN): < 10%; inhibition of growth at 10 µM (CAKI-1): 15.9%; inhibition of growth at 10 µM (SN12C): 17.2%; inhibition of growth at 10 µM (UO-31): 54%; inhibition of growth at 10 µM (PC-3): 10.9%; inhibition of growth at 10 µM (DU-145): < 10%; inhibition of growth at 10 µM (MDA-MB-231): 11.6%; inhibition of growth at 10 µM (BT-549): 16.5%; inhibition of growth at 10 µM (T47D): < 10%; inhibition of growth at 10 µM (MDA-MB-468): < 10%; inhibition of growth at 10 µM (CCRF-CEM): 14.4%
2 | O=C(CN1CCN(c2ccccc2)CC1)Nc1nc(-c2ccccc2)cs1 | 20% | 25% | < 10% | 17.6% | < 10% | < 10% | 25.6% | 19.1% | 18.6% | 11.3% | 25% | 17.7% | 23.8% | < 10% | < 10% | 15.9% | 29.7% | < 10% | < 10% | 31.9% | inhibition of growth at 10 µM (OVCAR-3): < 10%; inhibition of growth at 10 µM (OVCAR-5): < 10%; inhibition of growth at 10 µM (OVCAR-8): < 10%; inhibition of growth at 10 µM [1]: 23%; inhibition of growth at 10 µM (786-0): < 10%; inhibition of growth at 10 µM (ACHN): 16.2%; inhibition of growth at 10 µM (CAKI-1): 36.6%; inhibition of growth at 10 µM (SN12C): 17.3%; inhibition of growth at 10 µM (UO-31): 51.4%; inhibition of growth at 10 µM (PC-3): 26.3%; inhibition of growth at 10 µM (DU-145): < 10%; inhibition of growth at 10 µM (MDA-MB-231): 29.2%; inhibition of growth at 10 µM (BT-549): 11.3%; inhibition of growth at 10 µM (T47D): 29.7%; inhibition of growth at 10 µM (MDA-MB-468): 30.4%; inhibition of growth at 10 µM (CCRF-CEM): 22.7%
